# Compound activity: PubChem, several laboratories
# TRAIL sens C8: caspase-8 TRAIL sensitization; NB7+C8 cells + TRAIL, ATPlite viability luminescence; inhibition (viability loss, TRAIL sensitization), % at 10 µM; 1% of 360,000 active; AID 624354;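 active = compounds causing at least 50% loss of cell viability in the single-dose screen, relative to plate controls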
# Wee1 degr inh: human Wee1 degradation inhibition, primary screen; reporter increase, % at 5 µM; HeLa Luc-Wee1K328M stability, luciferase luminescence; 100% = proteasome inhibitor MG132 effect; AID 1321; 1.2% of 220,000 active;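 active = activation above the mean of all tested compounds plus 3 SD, set per screening run, cut at about 8.8% in these data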;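 also: cells exposed to compound for 20 h before luminescence read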
# FLuc inhib CS: Photinus pyralis luciferase inhibition counter-screen; P08659; ATPLite firefly luciferase biochemical luminescence, 10 min; inhibition, % at 10 µM; 1.5% of 200,000 active;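 active = inhibition above about 50% when tested at 10 µM, limit read from the data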
# PPC-1+TRAIL kill: PPC-1 cancer cell killing with TRAIL present; PPC-1 cells + TRAIL, ATPLite viability luminescence; cell killing (% activity), % at 4 µM or 5 µM; 0.41% of 220,000 active;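 active = cell killing above 50% in the first pass at 4 µM, then a duplicate retest at 5 µM averaging 50% or more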
# PKD1 inh: inhibitors of human PKD1 kinase; inhibition, % (test concentration not listed); 0.056% of 200,000 active; PKD1 kinase fluorescence polarization assay; in the data active = inhibition above about 50%
# Target sequence (Q15139 whole entry, looked up): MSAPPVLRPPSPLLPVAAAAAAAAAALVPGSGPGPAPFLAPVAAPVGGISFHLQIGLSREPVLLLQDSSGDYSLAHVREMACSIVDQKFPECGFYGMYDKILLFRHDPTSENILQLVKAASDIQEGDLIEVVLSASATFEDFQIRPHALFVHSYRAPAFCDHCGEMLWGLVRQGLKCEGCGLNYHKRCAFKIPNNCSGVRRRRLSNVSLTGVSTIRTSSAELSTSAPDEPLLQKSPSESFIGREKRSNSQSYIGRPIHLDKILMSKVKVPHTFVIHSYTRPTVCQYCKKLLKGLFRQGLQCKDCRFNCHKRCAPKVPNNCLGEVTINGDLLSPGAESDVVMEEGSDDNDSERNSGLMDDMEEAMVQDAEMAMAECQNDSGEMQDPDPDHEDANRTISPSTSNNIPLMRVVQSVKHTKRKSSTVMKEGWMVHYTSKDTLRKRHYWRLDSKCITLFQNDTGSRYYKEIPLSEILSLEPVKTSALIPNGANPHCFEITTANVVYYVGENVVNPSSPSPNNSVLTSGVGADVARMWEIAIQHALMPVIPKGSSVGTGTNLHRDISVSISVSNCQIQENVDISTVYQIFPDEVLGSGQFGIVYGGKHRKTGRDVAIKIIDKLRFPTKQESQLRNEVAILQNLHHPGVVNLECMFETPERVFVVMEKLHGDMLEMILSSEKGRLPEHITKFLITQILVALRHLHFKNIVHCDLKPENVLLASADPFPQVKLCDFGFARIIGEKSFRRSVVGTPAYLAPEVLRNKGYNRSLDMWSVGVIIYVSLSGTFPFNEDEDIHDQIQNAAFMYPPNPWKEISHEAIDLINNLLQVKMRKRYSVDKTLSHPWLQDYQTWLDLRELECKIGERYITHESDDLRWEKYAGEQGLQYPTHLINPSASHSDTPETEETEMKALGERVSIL
# FLuc stim CS: affects firefly luciferase, flagging false hits in luciferase stimulation screens; activation factor at 10 µM; ATPlite luciferase biochemical, luminescence, 10 min; 0 = ATP-free wells, 1 = DMSO control; AID 1027; P08659; 200,000 tested, under 10 active;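 active = luciferase activation factor, scaled between plate controls, of at least 2 with compound at 10 µM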
#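 Assay system: Luciferase/luciferin detection reagent, cell-free biochemical luciferase assay / Read-out: luciferase activation / Benchmarks: No-ATP low control, compound-free enzyme-plus-ATP high control / Medium: PBS buffer for ATP / Detection: luminescence measurement of luciferase light output / Schedule: 10 min at ambient temperature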
# A number is an active result; . = inactive; / = no result given. Most compounds without a hit are left out; they make up all but 2.2% or so of the library.
SMILES,TRAIL sens C8,Wee1 degr inh,FLuc inhib CS,PPC-1+TRAIL kill,PKD1 inh,FLuc stim CS
Cn1c(=O)[nH]c(=O)c2c1nc(NC1CCCCC1)n2CCO,.,/,/,.,/,/
Clc1ccc(-c2cnn3c(-c4ccncc4)ccnc23)cc1,.,.,68,.,.,.
CCOC(=O)C1=C(CC)Nc2ccccc2N=C1NC(=O)Nc1ccc(Cl)c(Cl)c1,56,.,.,.,.,.
Cc1nn(-c2ccccc2)c(C)c1/C=N/NC(=O)c1cc(-c2ccc(Cl)s2)[nH]n1,46,.,.,.,.,.
CCCCn1c(N)c(N(CC(C)C)C(=O)C2=COCCO2)c(=O)[nH]c1=O,.,/,/,/,/,/
O=C(COC(=O)c1cc[n+]([O-])cc1)Nc1ccc(Cl)cc1Cl,.,/,/,/,/,/
Cc1cc(-c2nnc(CSc3nnc(NC(=O)c4ccc(C(C)(C)C)cc4)s3)o2)ccc1[N+](=O)[O-],51.2,.,/,.,/,/
CCCCCCCCCCCCCCCC[n+]1ccccc1,95,/,/,/,/,/
Cc1ccc(NC(=O)Cn2ncc(Cl)c(Cl)c2=O)cc1S(=O)(=O)N1CCCCC1,79.0,/,/,/,/,/
Nc1ccc(-c2nc3ncccc3o2)c(Cl)c1,53.3,.,72.5,.,.,.
Cc1ccc(C2=NNC(=Nc3ccc(F)cc3)SC2)cc1,.,.,.,.,.,.
CC(=O)c1ccc(NS(=O)(=O)c2ccc3c(c2)CCC(=O)N3)cc1,.,/,/,/,/,/
COc1ccc2cc(C3C(C#N)=C(N)OC(C)=C3C(C)=O)c(Cl)nc2c1 (configuration not stated),.,9.0,.,.,.,.
O=C(Nc1ccccn1)c1ccc2c(c1)OCCO2,56,.,74,/,.,.
CCOC(=O)C1=CCN(S(=O)(=O)c2ccc(F)cc2)C1c1cccc(F)c1 (configuration not stated),.,/,/,/,/,/
CCc1ccc2nc3sc(C(=O)O)cc3cc2c1,.,.,67.7,.,.,.
Cn1ncc([N+](=O)[O-])c1C(=O)n1nnc2ccccc21,.,27,.,/,.,.
COC(=O)[C@H]1C[C@H]1[C@@H](NC(=O)c1ccc[nH]1)c1ccccc1,.,/,/,/,/,/
O=C(Nc1ccc(O)cc1)c1ccc2c(c1)C(=O)N(Cc1ccccc1)C2=O,63,/,/,/,/,/
CCNC(=O)COC(=O)c1cc(C)n(-c2ccccc2)c1C,.,.,.,.,.,.
Cc1cc(C(=O)Nc2ccc3c(c2)OCCO3)ccc1[N+](=O)[O-],.,/,/,/,/,/
Cc1ccc2sc(N(CCCN(C)C)C(=O)c3ccc(S(=O)(=O)N4CCc5ccccc5C4)cc3)nc2c1C,75.9,/,/,/,/,/
CCn1c(C)cc(/C=C2/SC(=S)N(CC(=O)O)C2=O)c1C,.,.,80,.,.,.
O=C(Nc1ccccc1)Nc1nnc(-c2ccccc2)o1,.,.,.,.,.,.
CCCn1c(SCC(=O)Nc2ccc(F)c(Cl)c2)nc(O)cc1=O,.,/,/,/,/,/
SMILES,TRAIL sens C8,Wee1 degr inh,FLuc inhib CS,PPC-1+TRAIL kill,PKD1 inh,FLuc stim CS
Cc1cc(C)nc(N2CCCC(C(=O)Nc3nnc(C)s3)C2)n1 (configuration not stated),.,.,.,.,.,.
O=C(Nc1nnc(-c2ccccc2)o1)NC1CCCCC1,61.0,.,.,.,.,.
O=C(Nc1ccc(N2CCCC2)c(Cl)c1)c1cccs1,.,.,66.0,.,.,.
CCOC(=O)c1cn2nc(SCc3ccccc3)nc2nc1C,.,/,/,/,/,/
O=C(COC(=O)c1cc(=O)[nH]c2ccccc12)Nc1nc(-c2ccccc2)cs1,.,.,.,.,.,.
CCOc1ccc(NS(=O)(=O)c2ccc3[nH]c(=O)[nH]c3c2)cc1,.,/,/,/,/,/
O=C(/C=C/Nc1ccc(F)cc1F)c1ccc(Br)cc1,.,/,/,/,/,/
CCN(CC)c1ccc(N=Cc2ccc([N+](=O)[O-])o2)cc1,.,.,.,53.0,.,.
CCOc1ccc(-c2cc(N3C(=O)Nc4ccccc4N3O)on2)cc1,55.5,.,75.6,.,.,.
COc1ccc(-c2cc3ccccc3cn2)cc1,55,/,/,/,/,/
O=C(Nc1ccc(Cl)cc1Cl)c1ccc2c(c1)OCCO2,53,/,/,/,/,/
CCS(=O)(=O)N1CCC(C(=O)c2ccc(Cl)cc2)CC1,.,.,.,.,.,.
O=C(Nc1cccc(NC(=O)c2ccc(Cl)cc2Cl)c1)c1cccnc1,.,/,/,/,/,/
C#CC(C)(O)C1CC(CC(=O)O)C1(C)C (configuration not stated),.,/,/,/,/,/
O=C(/C=C/Nc1cccc([N+](=O)[O-])c1)c1ccco1,.,.,/,/,.,/
CCOC(=O)C1=C(CC)Nc2ccccc2N=C1NC(=O)c1cc(C)on1,.,/,/,/,/,/
CC1CN(C(=O)c2ccc(OC3CCN(Cc4ccccn4)CC3)cc2)CCN1C (configuration not stated),.,/,/,/,/,/
COc1ccc(N/C=C/C(=O)c2ccc3c(c2)OCO3)cc1OC,.,.,60,.,.,.
COC(=O)C1CSC(c2ccc(Cl)cc2)N1C(=O)c1ccccc1 (configuration not stated),.,.,.,.,.,.
O=C(Sc1cccc2cccnc12)c1ccc(F)cc1,/,.,.,58,.,.
Cc1nc2ncnn2c(N2CCCC(C(=O)Nc3ccccc3Br)C2)c1C (configuration not stated),.,.,.,.,.,.
O=S(=O)(Nc1cccc(-c2ccc(N3CCCCCC3)nn2)c1)c1ccc(C(F)(F)F)cc1,.,/,/,/,/,/
Cc1cccc(NC(=O)COC(=O)C2COc3ccccc3O2)c1C (configuration not stated),.,/,/,/,/,/
CCc1nc2cc(NC(=O)C3(C)CCCN(C(C)C)C3)ccc2o1 (configuration not stated),.,/,/,/,/,/
Cc1cc(C)c(NC(=O)CNC(=O)c2ccc3c(=O)n4c(nc3c2)CCC4)c(C)c1,.,/,/,/,/,/
O=C(CCC1CCCC1)Nc1ccc(OCC(=O)N2CCOCC2)cc1,.,.,73,.,.,.
OCCCNC(=S)Nc1ccc(Br)cc1Cl,.,8.9,/,.,/,/
O=C(Nc1nc2cc3c(cc2s1)OCCO3)c1cccs1,63.3,.,/,.,/,/
